Source: ChEMBL document CHEMBL1146344, “Design, synthesis, and evaluation of 2-aryl-3-heteroaryl-1,3-thiazolidin-4-ones as anti-HIV agents” (Bioorg Med Chem, 2007)

Tests used:
[1] = Cytotoxicity against MT4 cells; assay type: cell-based; conditions: human
How it was run: (§1)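 Mock-infected MT-4 or CEM cultures exposed to compound dilutions at 37 °C, with incubation times as in the antiviral runs. Viable cell number determined. Means of at least two separate experiments.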

[2] = Cytotoxicity against CEM cells; assay type: cell-based; conditions: human, CEM (CCRF-CEM) cells; how it was run: as §1

Fc1cccc(F)c1C1SCc2nc3ccccc3n21 (configuration not stated) [THIAZOLOBENZIMIDAZOLE]
CC50 [1]: 19.2 µM | CC50 [2]: 50 µM
